KCNQ1 pot: potentiates or activates the human KCNQ1 potassium channel; P51787; B-score at 10 µM; CHO-K1 KCNQ1, thallium flux FluxOR fluorescence; hits give high values; 0.35% of 310,000 active;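 active means fluorescence ratio B-score, a plate-corrected score, at least three library SD, with initial intensity B-score within 5 SD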
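Assay system: stable KCNQ1 CHO-K1 line; medium: assay buffer, equal DMSO in all wells; timing: 90 min dye loading and 20 min compound exposure, both at room temperature; technique: kinetic FluxOR thallium fluorescence, 10-s 1-Hz baseline, 110-s post-stimulus read; read-out basis: B score of baseline-normalized fluorescence ratio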
KCNK3 block: human KCNK3 channel inhibition, primary screen | O14649 | CHO-KCNK3 thallium flux, FluxOR fluorescence; hits give low values | B-score at 10 µM | 0.84% of 340,000 active | AID 602410;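 active means B-score under library mean minus 4 SD, starting fluorescence ratio at most library mean plus 5 SD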;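 further: more negative B-score means stronger inhibition of thallium flux through KCNK3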
KCNK9 block: blocks the human KCNK9 two-pore domain potassium channel; Q9NPC2; HEK293 KCNK9, FluxOR thallium flux fluorescence; hits give low values; B-score at 10 µM; 1.2% of 310,000 active;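 active means ratio B-score over 3 SD below the library mean, with starting fluorescence within 5 SD of its mean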;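 further: negative B-score means less thallium flux so channel inhibition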
KCC2 mod: modulates chloride dependent transport by human KCC2. Q9H2X9. KCC2 cells, thallium flux FluoZin-2 fluorescence. B-score of Tl+ flux slope (higher = more flux/activation; lower = inhibition) at 10 µM. 2.2% of 190,000 active. AID 1456;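 active means thallium flux slope and its plate-corrected score both differing from the plate sample mean at a set confidence after two filtering rounds, in either direction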;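 further: slope of fluorescence scaled to starting intensity during 10 to 20 s after thallium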
Target sequence (Q9H2X9 whole entry, looked up): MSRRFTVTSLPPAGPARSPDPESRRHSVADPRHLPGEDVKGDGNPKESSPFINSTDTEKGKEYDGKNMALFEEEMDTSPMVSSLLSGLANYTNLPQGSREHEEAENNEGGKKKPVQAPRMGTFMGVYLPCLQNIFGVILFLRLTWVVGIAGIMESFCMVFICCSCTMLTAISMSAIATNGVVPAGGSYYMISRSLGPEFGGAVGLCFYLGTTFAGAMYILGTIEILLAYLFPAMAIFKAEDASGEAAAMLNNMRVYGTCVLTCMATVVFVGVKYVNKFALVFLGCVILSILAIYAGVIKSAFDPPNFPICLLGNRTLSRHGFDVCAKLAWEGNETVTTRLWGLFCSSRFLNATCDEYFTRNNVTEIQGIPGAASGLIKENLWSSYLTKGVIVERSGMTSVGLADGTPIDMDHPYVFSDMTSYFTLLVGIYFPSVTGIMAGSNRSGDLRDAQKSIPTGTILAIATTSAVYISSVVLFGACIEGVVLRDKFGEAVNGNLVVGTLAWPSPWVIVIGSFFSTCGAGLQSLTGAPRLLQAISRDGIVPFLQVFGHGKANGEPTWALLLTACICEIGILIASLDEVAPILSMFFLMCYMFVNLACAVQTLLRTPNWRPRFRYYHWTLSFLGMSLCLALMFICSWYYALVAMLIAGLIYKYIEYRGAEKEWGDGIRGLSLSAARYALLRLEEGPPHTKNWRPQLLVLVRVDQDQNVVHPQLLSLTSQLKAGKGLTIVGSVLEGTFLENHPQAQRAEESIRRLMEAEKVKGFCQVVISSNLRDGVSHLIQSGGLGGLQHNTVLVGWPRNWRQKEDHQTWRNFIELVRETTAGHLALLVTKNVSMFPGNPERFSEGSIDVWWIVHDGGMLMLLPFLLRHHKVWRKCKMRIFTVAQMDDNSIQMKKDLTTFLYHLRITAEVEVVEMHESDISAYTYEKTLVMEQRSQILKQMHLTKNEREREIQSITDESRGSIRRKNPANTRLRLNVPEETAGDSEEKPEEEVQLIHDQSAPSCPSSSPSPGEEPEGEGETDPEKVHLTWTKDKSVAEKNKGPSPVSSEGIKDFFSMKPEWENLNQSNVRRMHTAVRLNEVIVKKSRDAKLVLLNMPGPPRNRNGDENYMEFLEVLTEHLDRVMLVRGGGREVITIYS
KCNQ1 inh: inhibitors of human KCNQ1 potassium channel | CHO-K1 KCNQ1, FluxOR thallium flux fluorescence; hits give high values | B-score at 10 µM | 1.3% of 310,000 active;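 active means compounds whose thallium flux B-score, printed positive for inhibition, exceeds three library SD while starting fluorescence stays within three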;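 further: channel opened by potassium depolarization with thallium stimulus after 20 min compound exposure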
hERG protect: compounds protecting human hERG from proarrhythmic drug block | Q12809 | CHO-hERG, FluxOR thallium flux, dofetilide IC70 present | activation (rescue from dofetilide block), less the hit threshold, % at 10 µM | 0.51% of 310,000 active | AID 1511;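 active means activation above the mean of controls blocked by dofetilide plus 5 SD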;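 further: thallium influx through hERG after potassium depolarization seen as dye fluorescence rise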
KCC2 sec1: confirmation of human KCC2 transport modulators; shares compounds with KCC2 mod; HEK293-KCC2, thallium flux, FluoZin2 fluorescence; hits give high values; AID 1713; normalised thallium flux (F/F0 slope) at 10 µM; 15% of 3,700 active;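 active means thallium flux slope above the same plate's solvent-only control mean plus 3 SD; inconclusive means the two replicate wells disagree; inactive means no significant difference from solvent-only control wells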
KCC2 bumet counter: thallium flux persisting under bumetanide in KCC2 cells, counter-screen secondary assay. HEK293-KCC2 + bumetanide/ouabain, thallium flux FluoZin2; hits give high values. normalized thallium flux at 10 µM. shares compounds with KCC2 mod. 49% of 3,700 active. AID 1714;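 active means thallium entry rate above the same plate's blocked-transporter control wells by more than 3 SD; inconclusive means the two repeat wells disagree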;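 further: raw slope of fluorescence over initial fluorescence between 10 and 20 s after thallium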
KCC2 sec2: KCC2 (human) modulation, second secondary assay. shares compounds with KCC2 mod. HEK293-KCC2, thallium flux FluoZin2 fluorescence; actives lie on both sides; F/F0 rise rate, 10–20 s post-thallium. normalized thallium flux at 10 µM. 23% of 3,700 active. AID 1715;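 active means thallium flux slope more than 3 SD above or below the plate's solvent-only control mean, mostly below; inconclusive means the two repeat wells disagreed; inactive means no significant shift from solvent-only controls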;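 further: raw slope with 0.1% DMSO as baseline and bumetanide as block control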
HEK counter1: acts in parental HEK cells, KCC2 counter-screen; shares compounds with KCC2 mod; HEK293 parental cells, thallium flux FluoZin2, ouabain; baseline-ratio fluorescence slope, 10–20 s after thallium; thallium flux rate (normalised fluorescence) at 10 µM; 46% of 3,700 active; AID 1716;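 active means thallium flux rate significantly above the same plate's solvent-only control wells, beyond their mean plus 3 SD; inconclusive means the two replicate wells gave conflicting results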
KCC2 ouabain: modulates human KCC2 on retest with ouabain; shares compounds with KCC2 mod; 48% of 3,700 active; HEK293-KCC2, thallium flux FluoZin2 fluorescence; bidirectional: low = inhibitor, high = activator; raw Tl+ flux slope (below DMSO = inhibition, above = activation) at 10 µM;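 active means thallium flux slope beyond 3 SD from same-plate DMSO control mean in most replicates, usually higher, sometimes lower; inconclusive means repeat tests gave conflicting results; inactive means no significant difference from controls in most replicates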;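 further: slope of initial-normalized fluorescence between seconds 10 and 20 after thallium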
HEK counter2: parental HEK flux effect, counter-screen 2; thallium flux slope at 10 µM; HEK293 parental, thallium flux FluoZin-2 fluorescence slope; 33% of 3,700 active; shares compounds with KCC2 mod;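 active means thallium flux slope above the same plate's solvent-control mean plus 3 SD in both duplicate wells; inconclusive means duplicate wells that disagreed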;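 further: run without ouabain in cells lacking the KCC2 cotransporter; slope of fluorescence scaled to its starting value between 10 and 20 s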
* hit, by the source's call; i = inactive; ? = inconclusive; . = no result given. Only some compounds are listed: those with a hit (about 4.1% of all), similar ones and a draw of the others.

SMILES | KCNQ1 pot | KCNK3 block | KCNK9 block | KCC2 mod | KCNQ1 inh | hERG protect | KCC2 sec1 | KCC2 bumet counter | KCC2 sec2 | HEK counter1 | KCC2 ouabain | HEK counter2
COc1ccccc1N1CCN(C(=O)CN(C2CCCCC2)S(C)(=O)=O)CC1 | i | i | i | . | i | -11 | . | . | . | . | . | .
O=C(C1CCN(C2CC(=O)N(Cc3ccccc3)C2=O)CC1)N1CCCCCC1 (stereo not drawn) | i | i | i | 0.3 | i | -6 | . | . | . | . | . | .
O=C(Nc1cccc(S(=O)(=O)N2CCOCC2)c1)c1ccco1 | i | i | i | 1.6 | i | -8 | . | . | . | . | . | .
CC(=O)c1ccccc1OCCCOc1cccc2cccnc12 | i | i | i | . | i | -10 | . | . | . | . | . | .
O=C(Oc1c(-c2ccccc2)oc2ccccc2c1=O)c1ccccc1 | i | i | i | . | i | -8 | 0.014* | 0.068* | 0.036 | ? | 0.055* | ?
O=C(CSc1nc(-c2ccc(F)cc2)cs1)N1CCN(C(=O)c2ccco2)CC1 | i | i | i | -3.1* | i | -17 | 0.0074 | 0.0061 | 0.029 | 0.0061 | 0.015* | 0.009
CC(=O)c1ccc(OC(C)C)c(CSc2nc(O)cc(=O)[nH]2)c1 | i | i | i | 0.88 | i | -6 | . | . | . | . | . | .
CC(=O)N1CCC(=NNc2nc3ccccc3s2)CC1 | i | i | i | 0.039 | i | -7 | . | . | . | . | . | .
CCCCC1(C)NC(=O)N(CC(=O)Nc2cc(S(=O)(=O)N3CCOCC3)ccc2Cl)C1=O (stereo not drawn) | . | i | . | . | . | . | . | . | . | . | . | .
O=Nc1onc(-c2ccc([N+](=O)[O-])cc2)c1NO | i | i | i | 0.13 | i | -21 | . | . | . | . | . | .
CCN(Cc1ccccc1)S(=O)(=O)c1ccc(C(=O)Nc2nnc(C3CC3)o2)cc1 | i | i | i | 3.6* | i | -7 | 0.012 | 0.019* | 0.034 | ? | ? | 0.012
COc1cccc(CNC(=O)CSc2cc(=O)n(C)c3ccccc23)c1 | i | i | i | -2.2 | i | -6 | . | . | . | . | . | .
Cc1cccc(NC(=O)C[n+]2ccccc2)c1 | i | i | i | . | i | -12 | . | . | . | . | . | .
CC/C(=N/Nc1ccccc1)c1cnnc(-c2ccccc2)n1 | i | i | i | 2.7* | i | -12 | 0.0099 | 0.0056 | 0.033 | 0.0081 | 0.022 | 0.01
CCN(/N=C/C=C/c1ccccc1)c1cc(=O)n(C)c(=O)[nH]1 | i | i | i | -0.083 | i | -2 | . | . | . | . | . | .
Cc1ccc(Nc2nc(=O)c3cccnc3s2)c(Br)c1 | i | i | i | 29* | i | -3 | 0.0075 | 0.038* | ? | 0.02* | 0.038* | 0.021*
O=C(CSc1ncccn1)N/N=C/c1cccs1 | i | i | i | 4.5* | i | 2 | 0.0077 | 0.0062 | 0.029 | 0.007 | 0.02 | 0.0092
S=c1sc2c(Cl)ncnc2n1-c1ccccc1 | 8* | i | i | -4.3* | i | -19 | 0.0058 | 0.0046 | 0.033 | 0.0073 | 0.019 | 0.01
COc1ccccc1CNc1n[nH]c(NCc2ccccc2OC)n1 | i | i | i | . | i | -6 | ? | 0.005 | 0.03 | 0.0075 | 0.018 | 0.011
CC(C)C(=O)NC(=S)Nc1sc2c(c1C(N)=O)CCCC2 | i | i | i | -0.17 | i | -6 | . | . | . | . | . | .
Cc1ccc(-n2[nH]c(C)c(/C=N/Nc3ccc([N+](=O)[O-])cc3[N+](=O)[O-])c2=O)cc1 | i | i | i | -4.7* | 7* | -9 | 0.0064 | 0.011* | 0.03 | 0.0072 | ? | 0.0095
CC1(C)C2CC[C@]3(C)C(CC=C4[C@@H]5C[C@](C)(CO)CC[C@]5(C(=O)O)CC[C@]43C)[C@@]2(C)CC[C@@H]1O (stereo partly drawn) | i | . | i | . | i | -4 | . | . | . | . | . | .
S=c1[nH]nc(Nc2ccccc2Cl)s1 | i | i | i | -5.3* | i | -1 | 0.0041* | 0.0094* | 0.022* | 0.012* | 0.012* | 0.014*
CCOC(=O)C1=C(COC(=O)CCOc2ccccc2)NC(=O)NC1C (stereo not drawn) | . | i | . | . | . | . | . | . | . | . | . | .
Cc1cc(NS(=O)(=O)c2ccc(NC(=O)/C=C/c3ccccc3Cl)cc2)no1 | i | i | i | . | i | -19 | . | . | . | . | . | .
SMILES | KCNQ1 pot | KCNK3 block | KCNK9 block | KCC2 mod | KCNQ1 inh | hERG protect | KCC2 sec1 | KCC2 bumet counter | KCC2 sec2 | HEK counter1 | KCC2 ouabain | HEK counter2
CC(=O)/C(C#N)=C1\NC(=O)C(Cc2cc(Cl)ccc2Cl)S1 (stereo not drawn) | i | i | i | -1.5 | i | -15 | . | . | . | . | . | .
Cc1[nH]nc2c1C1(CCN(C(=O)OCc3ccccc3)CC1)C(C#N)=C(N)O2 | i | i | i | -2 | i | -24 | . | . | . | . | . | .
O=C(Nc1nnc(-c2ccc3c(c2)CCCC3)o1)c1c(F)cccc1F | i | i | i | 16* | i | -11 | 0.017* | 0.047* | 0.037 | 0.02* | 0.035* | 0.013*
Cc1ccc(S(=O)(=O)/N=C2/NC(=O)/C(=C\c3cc(Br)cc(Br)c3O)S2)cc1 | i | i | i | . | 7* | -16 | . | . | . | . | . | .
O=C(NC(=S)N1CCc2ccccc21)c1ccc(Br)o1 | 81* | i | i | 65* | i | 12* | 0.063* | 0.086* | 0.09* | 0.098* | 0.09* | 0.11*
CNC(=O)c1cccnc1Nc1cccc(C(F)(F)F)c1 | i | i | i | -0.71 | i | -5 | . | . | . | . | . | .
Cn1c(Cc2c[nH]c3ccccc23)n[nH]c1=S | i | i | i | . | i | -5 | 0.0063 | 0.0061 | 0.028 | ? | ? | 0.0092
Cc1ccccc1COc1ccc(-c2nnn(CC(=O)O)n2)cc1 | i | i | i | . | i | -6 | . | . | . | . | . | .
Cc1csc2c(N3CCN(C(=O)Nc4ccccc4)CC3)ncnc12 | i | i | i | -1.1 | i | -11 | . | . | . | . | . | .

Screening data as filed in PubChem BioAssay.
